Results published in ChEMBL document CHEMBL6134900 (J Med Chem, 2025).
Active and inactive are the calls of the source. No cut-off for these calls is given here.

Key:
[1] = molecular target: T1, Protein cereblon/SWI/SNF-related matrix-associated actin-dependent regulator of chromatin subfamily A member 2 (Homo sapiens, UniProt P51531+Q96SW2); experiment: PROTAC activity at CRBN/SMARCA2 in human NCI-H2126 cells harboring mutated SMARCA4 assessed as induction of SMARCA2 degradation incubated for 48 hrs by immunoblot analysis; type: cell-based
How it was run: (§1)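 SMARCA4-mutant H322, HCC515, H2030 and H2126 cells were treated as indicated. SMARCA2 was immunoblotted in RIPA lysates and quantified after normalisation to β-actin. Expression is given relative to DMSO-treated cells, and Dmax was derived by nonlinear regression.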
Target sequence in this assay (P51531 whole entry, looked up, change not shown): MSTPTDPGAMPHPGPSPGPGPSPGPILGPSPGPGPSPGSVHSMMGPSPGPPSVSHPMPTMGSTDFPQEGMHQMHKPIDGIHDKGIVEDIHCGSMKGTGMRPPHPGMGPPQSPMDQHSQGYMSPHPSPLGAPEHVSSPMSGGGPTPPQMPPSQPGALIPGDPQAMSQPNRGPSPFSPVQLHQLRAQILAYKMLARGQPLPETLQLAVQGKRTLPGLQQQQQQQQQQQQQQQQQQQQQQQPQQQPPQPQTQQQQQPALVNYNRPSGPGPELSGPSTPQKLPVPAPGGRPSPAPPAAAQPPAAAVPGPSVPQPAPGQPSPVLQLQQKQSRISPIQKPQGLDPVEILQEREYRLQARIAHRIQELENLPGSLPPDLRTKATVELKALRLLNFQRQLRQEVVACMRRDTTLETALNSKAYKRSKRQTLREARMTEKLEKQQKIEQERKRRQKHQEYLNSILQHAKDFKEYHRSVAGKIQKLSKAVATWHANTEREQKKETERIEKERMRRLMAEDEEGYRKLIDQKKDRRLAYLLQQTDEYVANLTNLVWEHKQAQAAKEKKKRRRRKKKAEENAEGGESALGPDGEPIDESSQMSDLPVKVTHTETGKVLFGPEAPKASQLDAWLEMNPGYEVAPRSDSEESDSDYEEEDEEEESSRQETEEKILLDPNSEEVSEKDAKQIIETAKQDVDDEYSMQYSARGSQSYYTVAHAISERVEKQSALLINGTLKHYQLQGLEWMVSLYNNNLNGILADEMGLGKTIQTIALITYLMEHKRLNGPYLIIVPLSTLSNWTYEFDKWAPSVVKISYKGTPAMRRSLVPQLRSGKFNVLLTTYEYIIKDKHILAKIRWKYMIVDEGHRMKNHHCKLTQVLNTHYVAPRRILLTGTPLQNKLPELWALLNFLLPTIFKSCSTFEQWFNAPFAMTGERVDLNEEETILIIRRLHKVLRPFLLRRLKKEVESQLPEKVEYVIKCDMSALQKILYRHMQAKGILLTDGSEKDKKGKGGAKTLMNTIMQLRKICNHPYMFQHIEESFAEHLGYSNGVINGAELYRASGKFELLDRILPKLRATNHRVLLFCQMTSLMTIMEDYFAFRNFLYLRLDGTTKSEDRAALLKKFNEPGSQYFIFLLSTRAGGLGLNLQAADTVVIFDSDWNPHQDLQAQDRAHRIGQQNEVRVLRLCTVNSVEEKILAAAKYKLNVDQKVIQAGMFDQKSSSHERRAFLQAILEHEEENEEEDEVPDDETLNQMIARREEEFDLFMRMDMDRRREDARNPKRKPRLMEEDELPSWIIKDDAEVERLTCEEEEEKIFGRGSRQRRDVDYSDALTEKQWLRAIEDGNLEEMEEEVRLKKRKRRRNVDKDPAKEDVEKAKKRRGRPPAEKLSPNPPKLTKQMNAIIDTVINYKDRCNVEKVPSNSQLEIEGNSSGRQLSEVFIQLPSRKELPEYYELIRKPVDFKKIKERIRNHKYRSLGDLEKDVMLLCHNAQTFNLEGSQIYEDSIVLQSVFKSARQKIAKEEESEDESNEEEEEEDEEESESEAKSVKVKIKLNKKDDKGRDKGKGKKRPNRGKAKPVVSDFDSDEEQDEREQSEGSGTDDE
Target sequence in this assay (Q96SW2 whole entry, looked up, change not shown): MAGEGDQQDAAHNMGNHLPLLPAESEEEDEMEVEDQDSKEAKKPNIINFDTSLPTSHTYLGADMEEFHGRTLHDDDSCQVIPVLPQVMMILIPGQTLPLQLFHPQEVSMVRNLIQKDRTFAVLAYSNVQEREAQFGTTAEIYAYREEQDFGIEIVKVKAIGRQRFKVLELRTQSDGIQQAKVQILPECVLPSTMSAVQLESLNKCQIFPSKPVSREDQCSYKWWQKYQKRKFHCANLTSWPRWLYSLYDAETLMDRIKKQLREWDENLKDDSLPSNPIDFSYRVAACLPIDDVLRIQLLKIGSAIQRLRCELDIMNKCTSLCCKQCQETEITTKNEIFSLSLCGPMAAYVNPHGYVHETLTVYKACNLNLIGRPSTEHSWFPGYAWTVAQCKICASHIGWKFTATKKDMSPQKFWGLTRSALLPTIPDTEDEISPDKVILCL

[2] = Cmax in male CD-1 (ICR) mouse at 25 mg/kg, po measured up to 24 hrs by LC-MS/MS analysis; type: ADME, organism-based; conditions: in vivo
How it was run: (§2)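 Single 25 mg/kg dose. IP vehicle was 5% DMSO/5% solutol/90% water at 1.25 mg/mL, final pH 4.39, clear solution. Oral vehicle was 0.5% methylcellulose/0.2% Tween 80 in water, opaque suspension. Plasma sampled at 0.25, 0.5, 1, 2, 4, 8 and 24 h. Plasma protein-precipitated with internal standard in acetonitrile, then LC-MS/MS. n = 3 mice per time point, mean.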

[3] = Cmax in male CD-1 (ICR) mouse at 25 mg/kg, ip measured up to 24 hrs by LC-MS/MS analysis; type: ADME, organism-based; conditions: in vivo; how it was run: as §2
[4] = molecular target: T2, Protein cereblon/SWI/SNF-related matrix-associated actin-dependent regulator of chromatin subfamily A member 4 (Homo sapiens, UniProt P51532+Q96SW2); experiment: PROTAC activity at CRBN/SMARCA4 in human NCI-H1792 cells harboring wild type SMARCA4 assessed as induction of SMARCA4 degradation incubated for 48 hrs by immunoblot analysis; type: cell-based
T2 sequence (P51532 whole entry): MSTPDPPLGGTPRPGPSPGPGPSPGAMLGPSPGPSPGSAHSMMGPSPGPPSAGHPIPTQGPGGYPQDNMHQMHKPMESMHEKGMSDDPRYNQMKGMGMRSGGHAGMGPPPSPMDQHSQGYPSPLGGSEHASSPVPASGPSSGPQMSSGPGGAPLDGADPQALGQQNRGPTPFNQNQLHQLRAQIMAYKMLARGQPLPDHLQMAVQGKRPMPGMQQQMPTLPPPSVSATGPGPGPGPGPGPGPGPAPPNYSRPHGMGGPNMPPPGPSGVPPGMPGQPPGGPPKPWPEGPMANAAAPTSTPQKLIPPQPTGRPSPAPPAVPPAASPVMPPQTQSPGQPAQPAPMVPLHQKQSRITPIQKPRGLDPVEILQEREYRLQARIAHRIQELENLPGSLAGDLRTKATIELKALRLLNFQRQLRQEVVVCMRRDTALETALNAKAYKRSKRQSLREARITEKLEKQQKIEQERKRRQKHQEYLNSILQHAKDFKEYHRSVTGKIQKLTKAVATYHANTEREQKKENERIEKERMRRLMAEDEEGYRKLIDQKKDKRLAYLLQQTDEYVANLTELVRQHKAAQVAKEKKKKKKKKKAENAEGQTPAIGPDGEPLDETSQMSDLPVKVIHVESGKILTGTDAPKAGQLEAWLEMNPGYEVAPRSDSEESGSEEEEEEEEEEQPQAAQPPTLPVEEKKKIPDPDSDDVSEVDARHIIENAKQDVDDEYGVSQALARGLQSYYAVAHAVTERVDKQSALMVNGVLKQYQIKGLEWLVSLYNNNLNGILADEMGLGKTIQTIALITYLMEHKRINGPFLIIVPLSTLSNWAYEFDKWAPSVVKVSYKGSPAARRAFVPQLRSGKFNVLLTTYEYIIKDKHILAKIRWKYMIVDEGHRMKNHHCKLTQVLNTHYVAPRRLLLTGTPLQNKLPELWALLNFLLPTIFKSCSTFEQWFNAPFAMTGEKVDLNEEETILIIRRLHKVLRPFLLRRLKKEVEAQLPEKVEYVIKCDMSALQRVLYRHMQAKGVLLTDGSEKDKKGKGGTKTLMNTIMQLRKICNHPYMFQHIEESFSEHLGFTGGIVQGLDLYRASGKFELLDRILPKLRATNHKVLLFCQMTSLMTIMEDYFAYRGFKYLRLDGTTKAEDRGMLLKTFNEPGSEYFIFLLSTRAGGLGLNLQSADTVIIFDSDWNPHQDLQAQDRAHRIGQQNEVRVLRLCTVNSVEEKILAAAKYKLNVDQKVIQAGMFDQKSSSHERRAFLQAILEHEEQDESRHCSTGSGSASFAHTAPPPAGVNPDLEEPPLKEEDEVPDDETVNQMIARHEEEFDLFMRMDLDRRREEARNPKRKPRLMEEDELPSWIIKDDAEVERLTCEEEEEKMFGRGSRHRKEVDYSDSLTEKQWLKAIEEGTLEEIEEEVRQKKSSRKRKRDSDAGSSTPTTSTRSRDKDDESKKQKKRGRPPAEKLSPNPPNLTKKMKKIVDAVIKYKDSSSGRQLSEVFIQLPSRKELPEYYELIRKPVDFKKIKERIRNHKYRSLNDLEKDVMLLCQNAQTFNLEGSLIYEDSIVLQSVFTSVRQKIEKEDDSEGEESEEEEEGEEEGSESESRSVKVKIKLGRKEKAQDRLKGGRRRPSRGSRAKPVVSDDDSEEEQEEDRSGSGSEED
T2 sequence (Q96SW2 whole entry): as the sequence (Q96SW2 whole entry, looked up, change not shown) above
How it was run: (§3)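 H1792 (SMARCA4-WT) cells in RPMI with 10% FBS were treated with 1 nM–10 μM for 24 or 48 h. Cells were lysed in RIPA and immunoblotted for SMARCA2, SMARCA4 and β-actin. Bands were quantified and normalised to β-actin, with DMSO set at 100%. DC50 and Dmax were derived by nonlinear regression. n = 3 biological replicates.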

[5] = AUC (0 to last) in male CD-1 (ICR) mouse at 25 mg/kg, ip measured up to 24 hrs by LC-MS/MS analysis; type: ADME, organism-based; conditions: in vivo; how it was run: as §2
[6] = molecular target: T1, Protein cereblon/SWI/SNF-related matrix-associated actin-dependent regulator of chromatin subfamily A member 2; experiment: PROTAC activity at CRBN/SMARCA2 in human NCI-H2030 cells harboring mutated SMARCA4 assessed as induction of SMARCA2 degradation incubated for 48 hrs by immunoblot analysis; type: cell-based; how it was run: as §1
Target sequence in this assay (P51531 whole entry, looked up, change not shown): as the sequence (P51531 whole entry, looked up, change not shown) above
Target sequence in this assay (Q96SW2 whole entry, looked up, change not shown): as the sequence (Q96SW2 whole entry, looked up, change not shown) above

[7] = molecular target: T1, Protein cereblon/SWI/SNF-related matrix-associated actin-dependent regulator of chromatin subfamily A member 2; experiment: PROTAC activity at CRBN/SMARCA2 in human NCI-H1792 cells harboring wild type SMARCA4 assessed as induction of SMARCA2 degradation incubated for 48 hrs by immunoblot analysis; type: cell-based; how it was run: as §3
Target sequence in this assay (P51531 whole entry): as the sequence (P51531 whole entry, looked up, change not shown) above
Target sequence in this assay (Q96SW2 whole entry): as the sequence (Q96SW2 whole entry, looked up, change not shown) above

[8] = (§4) Inhibition of colony formation in human HCC44 cells harboring wild type SMARCA4 incubated for 9 to 14 days by crystal violet staining based assay; type: functional, cell-based
How it was run: (§5)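 Single cells, 0.5–2 × 10^3 per well in 6-well plates, in RPMI with 10% FBS. Grown 9–14 days in drug-containing medium, refreshed every fifth day. Fixed in 10% formalin, stained with 0.01% crystal violet. Total colony area quantified and expressed relative to DMSO. n = 3 biological replicates. IC50 ratio is wild-type over mutant.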

[9] = test system: HCC44; experiment: as §4; type: functional, cell-based; conditions: dose 0.001-10 µM, time 9-14 day; how it was run: as §5
[10] = molecular target: T2, Protein cereblon/SWI/SNF-related matrix-associated actin-dependent regulator of chromatin subfamily A member 4; experiment: PROTAC activity at CRBN/SMARCA4 in human NCI-H1792 cells harboring wild type SMARCA4 assessed as induction of SMARCA4 degradation incubated for 24 hrs by immunoblot analysis; type: cell-based; how it was run: as §3
[11] = Metabolic stability in mouse liver microsomes assessed as compound remaining by measuring fold change in absence of NADPH measured after 60 mins by LC-MS/MS analysis; type: ADME, Microsome; conditions: 1 h
How it was run: (§6)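 Microsomes at 0.5 mg protein/mL preincubated with compound for 10 min at 37 °C. The NCF60 control received 100 mM potassium phosphate buffer in place of the NADPH regenerating system and was incubated 1 h at 37 °C. Quenched with cold acetonitrile containing tolbutamide and labetalol internal standards, centrifuged, supernatant analyzed by LC-MS/MS. Fraction remaining reported.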

[12] = (§7) Inhibition of colony formation in human NCI-H2122 cells harboring wild type SMARCA4 incubated for 9 to 14 days by crystal violet staining based assay; type: functional, cell-based; how it was run: as §5
[13] = test system: NCI-H2122; experiment: as §7; type: functional, cell-based; conditions: dose 0.001-10 µM, time 9-14 day; how it was run: as §5
[14] = test system: NCI-H1693; experiment: Inhibition of colony formation in human NCI-H1693 cells harboring SMARCA4 mutant incubated for 9 to 14 days by crystal violet staining based assay; type: functional, cell-based; conditions: for inhibition: dose 0.001-10 µM, time 9-14 day; how it was run: as §5
[15] = AUC (0 to infinity) in male CD-1 (ICR) mouse at 25 mg/kg, ip measured up to 24 hrs by LC-MS/MS analysis; type: ADME, organism-based; conditions: in vivo; how it was run: as §2
[16] = molecular target: T1, Protein cereblon/SWI/SNF-related matrix-associated actin-dependent regulator of chromatin subfamily A member 2; experiment: PROTAC activity at CRBN/SMARCA2 in human NCI-H1792 cells harboring wild type SMARCA4 assessed as induction of SMARCA2 degradation incubated up to 96 hrs by immunoblot analysis; type: cell-based
[17] = Half life in male CD-1 (ICR) mouse at 25 mg/kg, ip measured up to 24 hrs by LC-MS/MS analysis; type: ADME, organism-based; conditions: in vivo; how it was run: as §2
[18] = molecular target: T1, Protein cereblon/SWI/SNF-related matrix-associated actin-dependent regulator of chromatin subfamily A member 2; experiment: PROTAC activity at CRBN/SMARCA2 in human H322 cells harboring mutated SMARCA4 assessed as induction of SMARCA2 degradation incubated for 48 hrs by immunoblot analysis; type: cell-based; how it was run: as §1
Target sequence in this assay (P51531 whole entry, looked up, change not shown): as the sequence (P51531 whole entry, looked up, change not shown) above
Target sequence in this assay (Q96SW2 whole entry, looked up, change not shown): as the sequence (Q96SW2 whole entry, looked up, change not shown) above

[19] = molecular target: T1, Protein cereblon/SWI/SNF-related matrix-associated actin-dependent regulator of chromatin subfamily A member 2; experiment: PROTAC activity at CRBN/SMARCA2 in human HCC515 cells harboring mutated SMARCA4 assessed as induction of SMARCA2 degradation incubated for 48 hrs by immunoblot analysis; type: cell-based; how it was run: as §1
Target sequence in this assay (P51531 whole entry, looked up, change not shown): as the sequence (P51531 whole entry, looked up, change not shown) above
Target sequence in this assay (Q96SW2 whole entry, looked up, change not shown): as the sequence (Q96SW2 whole entry, looked up, change not shown) above

[20] = AUC (0 to last) in male CD-1 (ICR) mouse at 25 mg/kg, po measured up to 24 hrs by LC-MS/MS analysis; type: ADME, organism-based; conditions: in vivo; how it was run: as §2
[21] = molecular target: T1, Protein cereblon/SWI/SNF-related matrix-associated actin-dependent regulator of chromatin subfamily A member 2; experiment: PROTAC activity at CRBN/SMARCA2 in human NCI-H1792 cells harboring wild type SMARCA4 assessed as induction of SMARCA2 degradation incubated for 24 hrs by immunoblot analysis; type: cell-based; how it was run: as §3
Target sequence in this assay (P51531 whole entry): as the sequence (P51531 whole entry, looked up, change not shown) above
Target sequence in this assay (Q96SW2 whole entry): as the sequence (Q96SW2 whole entry, looked up, change not shown) above

[22] = test system: NCI-H1568; experiment: (§8) Inhibition of colony formation in human NCI-H1568 cells harboring SMARCA4 mutant incubated for 9 to 14 days by crystal violet staining based assay; type: functional, cell-based; conditions: dose 0.001-10 µM, time 9-14 day; how it was run: as §5
[23] = as §8; type: functional, cell-based; how it was run: as §5
[24] = Metabolic stability in human liver microsomes assessed as compound remaining by measuring fold change in absence of NADPH measured after 60 mins by LC-MS/MS analysis; type: ADME, Microsome; conditions: 1 h; how it was run: as §6

## Nc1nnc(-c2ccccc2O)cc1N1CCN(Cc2ccc(N3CCN(CCOc4cccc5c4C(=O)N(C4CCC(=O)NC4=O)C5=O)CC3)c(F)c2)CC1 (stereo not given)
[1]
  DC50: 1.6 nM
[2]
  Cmax: 587 ng/mL
[3]
  Cmax: 2039.7 ng/mL
[4]
  DC50: 149 nM
[5]
  AUClast: 19365.3 ng·h/mL
[6]
  DC50: 10.3 nM
[7]
  DC50: 16 nM
[8]
  IC50: 9100 nM
[9]
  inhibition: Dose-dependent-effect
[10]
  DC50: 19 nM
[11]
  fold change (FC): 0.368
[12]; Homo sapiens, NCI-H2122, read-out: IC50
  IC50: 9100 nM
[13]
  inhibition: Dose-dependent-effect
[14]
  IC50: 11 nM
  inhibition: Dose-dependent-effect
[15]
  AUC: 27108.3 ng·h/mL
[16]
  Activity: Active; More Potent And Fastest Degradation Observed
[17]
  t1/2: 13 h
[18]
  DC50: 1 nM
[19]
  DC50: 1.2 nM
[20]
  AUClast: 4743 ng·h/mL
[21]
  DC50: 8.1 nM
[22]
  inhibition: Dose-dependent-effect
[23]
  IC50: 11 nM
[24]
  fold change (FC): 0.501

## Nc1nnc(-c2ccccc2O)cc1N1CCN(Cc2ccc(N3CCC(CN4CCN(c5ccc6c(c5)C(=O)N(C5CCC(=O)NC5=O)C6=O)CC4)CC3)c(F)c2)CC1 (stereo not given)
[1]
  DC50: 1.2 nM
[2]
  Cmax: 649.3 ng/mL
[3]
  Cmax: 1756.3 ng/mL
[4]
  DC50: 381 nM
[5]
  AUClast: 23213.7 ng·h/mL
[6]
  DC50: 12.7 nM
[7]
  DC50: 60 nM
[8]
  IC50: 10000 nM
[9]
  inhibition: Dose-dependent-effect
[10]
  DC50: 135 nM
[11]
  fold change (FC): 0.935
[12]; dose 0.001-10 µM, time 9-14 day
  IC50: 10000 nM
[13]
  inhibition: Dose-dependent-effect
[14]
  IC50: 78 nM
  inhibition: Dose-dependent-effect
[15]
  AUC: 68813 ng·h/mL
[16]
  Activity: Active
[17]
  t1/2: 44.8 h
[18]
  DC50: 6.4 nM
[19]
  DC50: 10.6 nM
[20]
  AUClast: 12079.3 ng·h/mL
[21]
  DC50: 69 nM
[22]
  inhibition: Dose-dependent-effect
[23]
  IC50: 78 nM
[24]
  fold change (FC): 0.33
